Test results taken from ChEMBL document CHEMBL4311941, “Development of Multifunctional Histone Deacetylase 6 Degraders with Potent Antimyeloma Activity” (J Med Chem, 2019).
Calls of active or inactive are those of the source. The rule behind the calls is not given here.

What was measured:
[1] = target: T1, Protein cereblon/Zinc finger protein Aiolos (Homo sapiens) (UniProt Q96SW2+Q9UKT9); assay: Protac activity at CRBN/IKZF3 in human MM1S cells assessed as IKZF3 degradation at 100 nM measured after 6 hrs by Western blot analysis; type: cell-based
T1 sequence (Q96SW2 whole entry, looked up): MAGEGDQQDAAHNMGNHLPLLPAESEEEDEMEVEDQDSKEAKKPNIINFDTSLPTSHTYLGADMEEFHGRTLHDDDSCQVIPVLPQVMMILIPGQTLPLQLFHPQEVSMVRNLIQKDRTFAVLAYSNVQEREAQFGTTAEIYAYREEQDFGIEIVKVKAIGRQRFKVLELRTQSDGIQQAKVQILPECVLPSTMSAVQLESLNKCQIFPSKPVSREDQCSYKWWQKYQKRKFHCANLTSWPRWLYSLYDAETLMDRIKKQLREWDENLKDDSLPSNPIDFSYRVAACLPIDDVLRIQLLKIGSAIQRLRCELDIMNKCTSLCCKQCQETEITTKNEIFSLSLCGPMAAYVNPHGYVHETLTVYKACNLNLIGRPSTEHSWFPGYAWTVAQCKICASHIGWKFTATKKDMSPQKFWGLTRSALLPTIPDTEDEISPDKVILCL
T1 sequence (Q9UKT9 whole entry, looked up): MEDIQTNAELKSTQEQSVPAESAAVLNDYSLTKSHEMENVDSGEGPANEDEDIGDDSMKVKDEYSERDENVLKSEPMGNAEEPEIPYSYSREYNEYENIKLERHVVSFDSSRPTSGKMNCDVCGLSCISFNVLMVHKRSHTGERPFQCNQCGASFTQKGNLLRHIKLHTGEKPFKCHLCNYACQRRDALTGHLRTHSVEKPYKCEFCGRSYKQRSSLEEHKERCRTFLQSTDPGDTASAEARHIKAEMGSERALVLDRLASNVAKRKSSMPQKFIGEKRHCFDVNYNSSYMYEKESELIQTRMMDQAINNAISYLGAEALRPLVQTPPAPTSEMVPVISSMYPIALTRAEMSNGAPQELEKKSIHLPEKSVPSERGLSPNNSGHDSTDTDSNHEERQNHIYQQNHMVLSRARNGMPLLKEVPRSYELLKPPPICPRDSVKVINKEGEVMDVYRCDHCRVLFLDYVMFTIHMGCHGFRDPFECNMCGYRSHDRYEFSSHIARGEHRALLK
Procedure, shortened: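 Time course in MM1S cells (1 × 10^6 cells per well, seeded overnight) under 100 nM degrader. Whole-cell RIPA lysates analysed by 7.5−12% SDS-PAGE and PVDF immunoblot. Primary antibody at 4 °C overnight, HRP secondary 1 h, ECL detection with densitometry.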

[2] = target: T2, Protein cereblon/Histone deacetylase 1 (Homo sapiens) (UniProt Q13547+Q96SW2); assay: Protac activity at CRBN/HDAC1 in human MM1S cells assessed as HDAC1 degradation at 100 nM measured up to 8 hrs by Western blot analysis; type: cell-based
T2 sequence (Q13547 whole entry, looked up): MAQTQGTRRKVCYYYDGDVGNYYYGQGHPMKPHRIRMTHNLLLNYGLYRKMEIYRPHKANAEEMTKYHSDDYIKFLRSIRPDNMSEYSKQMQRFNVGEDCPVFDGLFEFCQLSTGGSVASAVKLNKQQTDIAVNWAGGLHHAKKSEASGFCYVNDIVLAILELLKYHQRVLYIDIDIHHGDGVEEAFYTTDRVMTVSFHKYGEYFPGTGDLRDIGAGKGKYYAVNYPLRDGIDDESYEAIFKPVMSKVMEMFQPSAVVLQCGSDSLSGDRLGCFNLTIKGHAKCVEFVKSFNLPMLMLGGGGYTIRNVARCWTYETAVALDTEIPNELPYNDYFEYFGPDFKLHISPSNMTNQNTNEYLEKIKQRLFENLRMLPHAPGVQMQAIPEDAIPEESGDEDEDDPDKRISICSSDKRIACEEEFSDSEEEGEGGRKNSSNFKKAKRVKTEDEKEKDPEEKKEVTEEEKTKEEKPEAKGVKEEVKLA
T2 sequence (Q96SW2 whole entry, looked up): as the sequence (Q96SW2 whole entry, looked up) above

[3] = target: T3, Protein cereblon/Protein deacetylase HDAC6 (Homo sapiens, UniProt Q9UBN7+Q96SW2); assay: Protac activity at CRBN/HDAC6 in human Jurkat cells assessed as HDAC6 degradation at 10 to 100 nM incubated for 6 hrs by Western blot analysis; type: cell-based
T3 sequence (Q96SW2 whole entry, looked up): as above
T3 sequence (Q9UBN7 whole entry, looked up): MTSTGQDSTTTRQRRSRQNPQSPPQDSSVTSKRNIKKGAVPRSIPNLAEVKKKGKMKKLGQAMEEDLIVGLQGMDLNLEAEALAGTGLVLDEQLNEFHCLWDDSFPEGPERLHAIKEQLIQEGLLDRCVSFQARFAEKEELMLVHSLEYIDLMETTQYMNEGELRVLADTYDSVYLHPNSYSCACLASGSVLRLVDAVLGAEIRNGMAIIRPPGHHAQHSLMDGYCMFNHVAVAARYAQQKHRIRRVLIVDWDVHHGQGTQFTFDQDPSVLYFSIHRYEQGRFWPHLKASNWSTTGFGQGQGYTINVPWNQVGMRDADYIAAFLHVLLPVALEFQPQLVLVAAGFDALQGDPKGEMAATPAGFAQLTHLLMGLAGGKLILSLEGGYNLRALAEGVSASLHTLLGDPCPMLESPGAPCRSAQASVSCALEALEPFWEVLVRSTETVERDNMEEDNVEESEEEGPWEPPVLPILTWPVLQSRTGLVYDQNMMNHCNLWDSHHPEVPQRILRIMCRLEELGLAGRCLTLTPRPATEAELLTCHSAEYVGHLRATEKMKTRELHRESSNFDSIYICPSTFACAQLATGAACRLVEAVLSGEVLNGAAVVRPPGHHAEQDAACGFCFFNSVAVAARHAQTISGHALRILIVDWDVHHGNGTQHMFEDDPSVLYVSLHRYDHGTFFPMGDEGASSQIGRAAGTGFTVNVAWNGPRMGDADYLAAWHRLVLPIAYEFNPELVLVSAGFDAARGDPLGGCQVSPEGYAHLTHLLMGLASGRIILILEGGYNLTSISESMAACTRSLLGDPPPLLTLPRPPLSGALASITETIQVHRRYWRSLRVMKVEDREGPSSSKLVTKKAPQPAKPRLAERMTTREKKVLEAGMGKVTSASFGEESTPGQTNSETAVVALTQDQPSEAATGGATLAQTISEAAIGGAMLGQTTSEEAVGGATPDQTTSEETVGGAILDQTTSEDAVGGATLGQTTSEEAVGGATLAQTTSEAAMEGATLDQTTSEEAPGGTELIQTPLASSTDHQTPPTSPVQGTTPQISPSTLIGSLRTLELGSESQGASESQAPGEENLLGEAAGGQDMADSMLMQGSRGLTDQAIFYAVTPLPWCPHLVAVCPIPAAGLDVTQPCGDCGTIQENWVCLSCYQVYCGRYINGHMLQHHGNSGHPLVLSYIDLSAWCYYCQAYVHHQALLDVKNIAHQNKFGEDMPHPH

[4] = target: T3, Protein cereblon/Protein deacetylase HDAC6; assay: Protac activity at CRBN/HDAC6 in human A375 cells assessed as HDAC6 degradation up to 1 uM incubated for 6 hrs by Western blot analysis; type: cell-based
[5] = target: T3, Protein cereblon/Protein deacetylase HDAC6; assay: Protac activity at CRBN/HDAC6 in human MCF7 cells assessed as HDAC6 degradation up to 10 uM incubated for 6 hrs by Western blot analysis; type: cell-based
[6] = target: Histone deacetylase 4 (Homo sapiens, UniProt P56524); assay: Inhibition of human N-terminal tagged human HDAC4 expressed in HEK293T/17 using Boc-[TFA-Lys]-AMC as substrate preincubated for 10 mins followed by substrate addition and measured after 60 mins by fluorescence assay
Chain of Histone deacetylase 4 (P56524 whole entry): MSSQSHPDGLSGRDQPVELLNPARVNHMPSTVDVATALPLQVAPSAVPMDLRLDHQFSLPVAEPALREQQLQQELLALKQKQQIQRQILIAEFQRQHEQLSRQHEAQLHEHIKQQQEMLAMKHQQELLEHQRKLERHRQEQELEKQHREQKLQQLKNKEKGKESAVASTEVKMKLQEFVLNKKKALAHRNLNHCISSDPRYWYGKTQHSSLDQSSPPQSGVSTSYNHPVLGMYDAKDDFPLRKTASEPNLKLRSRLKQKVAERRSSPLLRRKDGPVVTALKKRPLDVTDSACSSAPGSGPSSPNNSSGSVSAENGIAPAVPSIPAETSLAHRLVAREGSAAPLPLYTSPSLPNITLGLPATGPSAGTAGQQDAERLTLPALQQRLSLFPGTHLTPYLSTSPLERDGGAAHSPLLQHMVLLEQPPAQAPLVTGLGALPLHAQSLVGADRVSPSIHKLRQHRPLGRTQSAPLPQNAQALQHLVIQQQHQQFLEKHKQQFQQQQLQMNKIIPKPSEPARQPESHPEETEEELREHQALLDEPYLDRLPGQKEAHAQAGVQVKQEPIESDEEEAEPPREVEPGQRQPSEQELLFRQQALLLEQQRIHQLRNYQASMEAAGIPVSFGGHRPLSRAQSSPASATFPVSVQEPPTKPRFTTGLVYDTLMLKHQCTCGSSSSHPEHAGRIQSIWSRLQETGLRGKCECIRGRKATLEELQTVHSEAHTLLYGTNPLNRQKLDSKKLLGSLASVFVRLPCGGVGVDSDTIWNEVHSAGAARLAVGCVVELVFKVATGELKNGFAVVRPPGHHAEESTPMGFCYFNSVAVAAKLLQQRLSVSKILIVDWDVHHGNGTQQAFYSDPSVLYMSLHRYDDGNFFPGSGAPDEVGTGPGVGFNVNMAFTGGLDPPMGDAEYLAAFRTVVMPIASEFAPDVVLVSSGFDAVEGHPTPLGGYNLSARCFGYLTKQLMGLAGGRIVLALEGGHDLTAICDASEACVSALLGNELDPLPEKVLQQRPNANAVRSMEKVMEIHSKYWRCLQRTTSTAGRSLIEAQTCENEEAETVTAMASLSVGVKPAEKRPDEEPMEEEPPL

[7] = target: T4, Histone deacetylase 8 (Homo sapiens, UniProt Q9BY41); assay: Inhibition of human N-terminal tagged human HDAC8 expressed in HEK293T/17 using Boc-[TFA-Lys]-AMC as substrate preincubated for 10 mins followed by substrate addition and measured after 60 mins by fluorescence assay
T4 sequence (Q9BY41 whole entry): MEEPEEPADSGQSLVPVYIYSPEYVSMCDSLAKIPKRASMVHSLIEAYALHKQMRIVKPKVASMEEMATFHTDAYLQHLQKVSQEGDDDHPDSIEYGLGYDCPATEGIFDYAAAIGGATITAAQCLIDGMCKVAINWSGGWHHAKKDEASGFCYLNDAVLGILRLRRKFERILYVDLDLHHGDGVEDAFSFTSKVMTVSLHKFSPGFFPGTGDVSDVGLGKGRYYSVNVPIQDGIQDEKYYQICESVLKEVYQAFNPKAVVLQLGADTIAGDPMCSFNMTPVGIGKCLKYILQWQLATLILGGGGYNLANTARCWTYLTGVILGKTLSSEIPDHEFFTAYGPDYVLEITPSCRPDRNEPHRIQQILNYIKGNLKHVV

[8] = target: T1, Protein cereblon/Zinc finger protein Aiolos (Homo sapiens); assay: Protac activity at CRBN/IKZF3 in human MM1S cells assessed as IKZF3 degradation at 100 nM measured after 6 hrs in presence of HDAC6 inhibitor Next-A by Western blot analysis; type: cell-based
Procedure, shortened: (§1)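 MM1S cells seeded at 1 × 10^6 per well overnight. Pretreated 1 h with pomalidomide, Next-A, MLN 4924 or DMSO, then given 100 nM degrader or DMSO for 6 h. Lysed in RIPA with protease inhibitors, 10−40 μg protein run on SDS-PAGE and transferred to PVDF. Blots probed for IKZF1/IKZF3, detected by ECL and quantified by densitometry.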

[9] = target: T1, Protein cereblon/Zinc finger protein Aiolos (Homo sapiens); assay: Protac activity at CRBN/IKZF3 in human MM1S cells assessed as IKZF3 degradation at 100 nM measured after 6 hrs in presence of E3 ligase ligand pomalidomide by Western blot analysis; type: cell-based; procedure, shortened: as §1
[10] = target: T3, Protein cereblon/Protein deacetylase HDAC6; assay: Protac activity at CRBN/HDAC6 in human MM1S cells assessed as HDAC6 degradation at 100 nM measured after 6 hrs in presence of proteasome inhibitor bortezomib by Western blot analysis; type: cell-based
[11] = target: T2, Protein cereblon/Histone deacetylase 1 (Homo sapiens); assay: Protac activity at CRBN/HDAC1 in human MM1S cells assessed as HDAC1 degradation at 100 nM measured after 6 hrs in presence of proteasome inhibitor MG132 by Western blot analysis; type: cell-based
[12] = target: T2, Protein cereblon/Histone deacetylase 1 (Homo sapiens); assay: Protac activity at CRBN/HDAC1 in human MM1S cells assessed as HDAC1 degradation at 100 nM measured after 6 hrs in presence of proteasome inhibitor bortezomib by Western blot analysis; type: cell-based
[13] = target: T3, Protein cereblon/Protein deacetylase HDAC6; assay: Protac activity at CRBN/HDAC6 in human MM1S cells assessed as induction of alpha tubulin acetylation at 100 nM measured after 6 hrs in presence of proteasome inhibitor MG132 by Western blot analysis; type: cell-based
[14] = test system: MM1.S; assay: Effect on HDAC1 mRNA expression in human MM1S cells at 100 nM measured after 6 hrs by SYBR green dye-based qRT-PCR analysis; type: functional, cell-based
Procedure, shortened: (§2)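 After treatment, MM1S cells washed twice with cold PBS. Total RNA extracted and normalized, then reverse-transcribed. 10 ng cDNA amplified with SYBR Green: 50 °C 2 min, 95 °C 2 min, then 40 cycles of 95 °C 1 s / 60 °C 30 s, followed by a melt curve. Expression calculated by the 2−ΔΔCt method.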

[15] = test system: MM1.S; assay: Effect on IKZF1 mRNA expression in human MM1S cells at 100 nM measured after 6 hrs by SYBR green dye-based qRT-PCR analysis; type: functional, cell-based; procedure, shortened: as §2
[16] = test system: MM1.S; assay: Effect on IKZF3 mRNA expression in human MM1S cells at 100 nM measured after 6 hrs by SYBR green dye-based qRT-PCR analysis; type: functional, cell-based; procedure, shortened: as §2

CCCCN(Cc1ccc(C(=O)NO)cc1)C(=O)Nc1ccc(OCCCCCn2cc(CNc3cccc4c3C(=O)N(C3CCC(=O)NC3=O)C4=O)nn2)cc1 (stereo unspecified) was tested, and the Activity [1] was “Active”, the Activity [2] was “inactive” and the Activity [3] was “Active”. For the same compound, the Activity [4] was “Active”, the Activity [5] was “Active” and the IC50 [6] was 0.3 to 30 µM. The IC50 [7] was 0.3 to 30 µM, the Activity [8] was “Active” and the Activity [9] was “Active”. For the same compound, the Activity [10] was “inactive”, the Activity [11] was “inactive” and the Activity [12] was “inactive”. For the same compound, the Activity [13] was “inactive”, the Activity [14] was “Active” and the Activity [15] was “Active”. The Activity [16] was “Active”.
